An excerpt weighted towards active compounds, which were near 4.3% of everything screened.
TAAR1 antagonist: human TAAR1 antagonists, primary screen, Fluo-8 calcium fluorescence, CHO RD-HGA16 cells | AID 624466, 2012 | inhibition, % at 3 µM | Trace amine-associated receptor 1 (Homo sapiens), Q96RJ0 | 360,000 tested, 1.5% active | antagonist;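 active = inhibition above a per-plate cutoff, the mean inhibition of test compounds on that plate plus 3 SD, cut at about 49% in these data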
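Test system: hTAAR1-expressing CHO RD-HGA16 cells, Gα16-coupled; Probe or stimulus: EC80 β-phenethylamine stimulus; Compound dosing: single nominal final test compound concentration of 3 µM; Timing: 140 s kinetic read after compound, 140 s after agonist; Signal: Fluo-8 calcium-sensitive fluorescence; Measure: % inhibition of agonist calcium response; Controls: DMSO and EC80 PEA controls.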
Beta2AR agonist: beta2AR agonists driving receptor internalization, primary screen, cell-based, FAP fluorogen, flow cytometry; response, % (concentration not given with the values); Beta-2 adrenergic receptor (Homo sapiens), P07550; 340,000 tested, 0.43% active; AID 504454, 2011; Am2.2-beta2AR cells;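 active = response above a set limit, near 3 SD of response in nonfluorescent compounds, cut at about 42% in these data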
Target sequence (P07550 whole entry, looked up): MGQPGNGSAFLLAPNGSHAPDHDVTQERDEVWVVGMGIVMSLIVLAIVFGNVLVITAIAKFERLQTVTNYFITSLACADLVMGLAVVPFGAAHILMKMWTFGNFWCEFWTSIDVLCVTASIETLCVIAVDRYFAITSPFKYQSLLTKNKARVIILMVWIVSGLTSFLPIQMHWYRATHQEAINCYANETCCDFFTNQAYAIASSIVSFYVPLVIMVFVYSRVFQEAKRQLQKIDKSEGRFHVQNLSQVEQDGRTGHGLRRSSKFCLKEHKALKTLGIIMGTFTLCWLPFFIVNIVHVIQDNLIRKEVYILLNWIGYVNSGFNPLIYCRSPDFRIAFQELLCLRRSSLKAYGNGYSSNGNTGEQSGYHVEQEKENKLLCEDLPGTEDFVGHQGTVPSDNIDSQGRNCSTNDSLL
MC4R antag cAMP: MC4R antagonists of cAMP signaling, primary screen, cell-based, TR-FRET, antagonist arm of biased-ligand search; MC4R-expressing cells, MTII-stimulated cAMP, LANCE TR-FRET; inhibition, % at 6.5 µM; 360,000 tested, 0.48% active; Melanocortin receptor 4 (Homo sapiens), P32245;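 active = inhibition above its plate's cutoff, the mean of tested wells on that plate plus 3 SD, cut at about 29% in these data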
Target sequence (P32245 whole entry, looked up): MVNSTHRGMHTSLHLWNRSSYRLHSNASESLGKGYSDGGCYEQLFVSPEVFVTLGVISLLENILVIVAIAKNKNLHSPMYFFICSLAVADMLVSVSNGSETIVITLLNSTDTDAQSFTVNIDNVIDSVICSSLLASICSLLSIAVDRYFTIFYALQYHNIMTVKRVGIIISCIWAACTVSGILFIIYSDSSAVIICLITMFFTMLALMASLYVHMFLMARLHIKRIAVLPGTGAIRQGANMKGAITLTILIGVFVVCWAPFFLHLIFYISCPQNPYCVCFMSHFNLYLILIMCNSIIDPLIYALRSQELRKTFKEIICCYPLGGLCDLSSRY
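Assay system: human MC4R-expressing U2OS cells; reagent: Melanotan II stimulation of cells; dosing: 6.5 µM single dose; timing: compound 30 min, challenge 1 h, detection 1 h; signal: TR-FRET cAMP assay; replicates: one well per compound, no replicates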
MC4R ag barr: MC4R agonists recruiting beta-arrestin, primary screen, cell-based, luminescence, agonist arm of biased-ligand search. Melanocortin receptor 4 (Homo sapiens), P32245. U2OS MC4R beta-arrestin complementation; percent of melanotan II response, DMSO zero. activation, % at 8.9 µM. 360,000 tested, 0.98% active. AID 540308, 2011;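 active = activation above a per-plate cutoff, the mean activation of sample wells on that plate plus 3 SD, cut at about 8% in these data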
TAAR1 agonist: human TAAR1 agonists, primary screen, Fluo-8 calcium fluorescence, CHO RD-HGA16 cells; AID 624467, 2012; 360,000 tested, 0.99% active; vehicle wells 0%, saturating PEA agonist 100%; activation, % at 3 µM; Trace amine-associated receptor 1 (Homo sapiens), Q96RJ0;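 active = activation above the mean activation of all test compounds in the run plus 3 SD, cut at about 38% in these data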
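Assay system: CHO-derived RD-HGA16 cells with stable Gα16 and human TAAR1; timing: 17-24 h seeding, 75 min 37 °C dye, 30 min RT; read-out: % activation from peak over basal fluorescence ratio, DMSO-to-PEA scaled; measured by: kinetic Fluo-8 calcium fluorescence; benchmarks: low control DMSO, high control PEA (EC100); doses: 3 µM single concentration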
HTR2A ag: mouse Htr2a agonists via beta-arrestin recruitment, primary screen, cell-based, luminescence; 5-hydroxytryptamine receptor 2A (Mus musculus), P35363; CHO-K1 mHTR2A beta-arrestin complementation; percent of 30 µM serotonin response; activation, % at 7.6 µM; 360,000 tested, 0.66% active; AID 624169, 2012;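 active = activation above a run cutoff, the mean activation of all tested compounds plus 3 SD, cut at about 14% in these data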
B2AR ag CP1: beta2AR agonists via receptor internalization, confirmation, cell-based, FAP fluorogen, flow cytometry, single point, cherry pick 1; AID 540358, 2011; Am2.2-beta2AR cells, FAP surface receptor; active compounds read low; percent response (surface receptor), % at 10 µM; shares compounds with Beta2AR agonist; 1,100 tested, 25% active;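 active = surface receptor percent response at or below 58%, roughly 3 SD from nonfluorescent compounds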
FAP fluor counter: fluorescence artifact in beta-2AR agonist FAP counterscreen. shares compounds with Beta2AR agonist. calls only at 10 µM. 1,100 tested, under 10 active. Am2.2 cells, FAP fluorogen flow cytometry; active compounds read low;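 active = percent response below a set limit in fluorescence channel 1 and below 50% in channel 8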
cAMP nonselect: nonselective cAMP signaling inhibitors, parental cells, counter-screen for MC4R biased antagonist project, cell-based, TR-FRET, U2OS, forskolin, triplicate; LANCE TR-FRET; inhibition, % at 6.5 µM; 1,600 tested, 26% active; AID 602193, 2012; shares compounds with MC4R antag cAMP;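 active = mean inhibition over triplicates above the low-control well mean plus 3 SD, set per campaign, cut at about 13% in these data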;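 also: signal is single emission at 671 nm which falls as cellular cAMP rises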
MC4R antag conf: MC4R cAMP antagonists, retest, confirmation, cell-based, TR-FRET. inhibition, % at 6.5 µM. shares compounds with MC4R antag cAMP. 1,600 tested, 27% active. MC4R-expressing cells, MTII-stimulated cAMP. AID 602195, 2012; in the data active = inhibition above about 29%
TAAR1 ag conf: human TAAR1 agonists, retest of hits, confirmation, Fluo-8 calcium fluorescence, CHO RD-HGA16 cells; shares compounds with TAAR1 agonist; scaled: DMSO 0%, maximal phenethylamine 100%; activation, % at 3 µM; 2,400 tested, 82% active; AID 651783, 2012;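 active = activation above a cutoff set at the run's mean compound activation plus 3 SD, cut at about 39% in these data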
Ga16 ag counter: nonselective calcium mobilization agonists, CHO-Ga16 cells, counter-screen for hTAAR1 agonist project, cell-based, fluorescence, CHO-Ga16 parental line | AID 651787, 2012 | activation, % at 3 µM | 2,400 tested, 50% active | shares compounds with TAAR1 agonist | Fluo-8 calcium fluorescence; normalized to maximal ATP response, DMSO zero;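 active = activation above the run cutoff, the mean activation over all tested wells plus 3 SD, cut at about 12% in these data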
TAAR1 desensitize: TAAR1 desensitization by agonist hits, confirmation, counter-screen for TAAR1 agonist project, cell-based, fluorescence, tachyphylaxis; shares compounds with TAAR1 agonist; CHO RD-HGA16 hTAAR1, Fluo-8 calcium, beta-PEA response inhibition; inhibition, % at 3 µM; 2,400 tested, 46% active; AID 651951, 2012;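 active = inhibition above the run cutoff, the mean inhibition of all test compounds plus 3 SD, cut at about 49% in these data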;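 also: beta-PEA stimulus applied at its EC80; loss of beta-PEA calcium signal after compound pretreatment read as receptor desensitization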
Ga16 nonsel ant: inhibition of ATP-evoked calcium response in CHO-Ga16 cells, counter-screen for TAAR1 agonist project, cell-based, fluorescence | shares compounds with TAAR1 agonist | CHO-Ga16 ATP-induced calcium, Fluo-8 fluorescence | inhibition, % at 3 µM | 2,400 tested, 39% active | AID 651952, 2012;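 active = inhibition above the plate's mean compound inhibition plus 3 SD, computed per plate, cut at about 22% in these data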
Each line names hits and unclear results; the compound was inactive in the other large screens (follow-up assays come after a bar, where shown).

COC(=O)C1C(O)CC2CCC1N2C (stereo unspecified)	none
O=C1NC(=O)N(Cc2ccc(F)cc2)C(=O)/C1=C\c1ccoc1	none
OC(c1cccc(Cl)c1)(c1cccc(Cl)c1)C1CN2CCC1CC2 (stereo unspecified)	Beta2AR agonist 59.1 | B2AR ag CP1 inactive | FAP fluor counter inactive
O=C1NC(=O)C(=Cc2ccc(-c3ccc(F)cc3O)o2)C(=O)N1	TAAR1 antagonist 85.1, Beta2AR agonist 42.4, MC4R antag cAMP 53.5, TAAR1 agonist 104.7 | cAMP nonselect 13.2 | MC4R antag conf 29.5 | TAAR1 ag conf 108.8 | Ga16 ag counter 60.8 | TAAR1 desensitize 87.6 | Ga16 nonsel ant 68.1
O=C1NC(=O)N(Cc2ccccc2Cl)C(=O)/C1=C/c1cccs1	MC4R antag cAMP 35.8 | cAMP nonselect 16.5 | MC4R antag conf 29.7
Cc1ccc(Cn2nc(C)c(C=O)c2Cl)cc1	MC4R antag cAMP 30.6 | cAMP nonselect inactive | MC4R antag conf inactive
CC1([N+](=O)[O-])COP(=O)(Nc2cccc(Br)c2)OC1 (stereo unspecified)	none
CCC(=O)OC1CCC2C3CCC4CC(=O)C=CC4(C)C3CCC12C (stereo unspecified)	none
CN1CCN(c2ccc(N)cc2Cl)CC1	none
Cc1ccccc1N1C(=O)NC(=O)/C(=C\c2cnn(-c3ccccc3)c2)C1=O	MC4R antag cAMP 41.4 | cAMP nonselect 13.8 | MC4R antag conf inactive
CC(Cc1ccccc1)/[N+]([O-])=C\c1ccc(C(F)(F)F)cc1 (stereo unspecified)	none
CNCCC(Oc1ccc(C(F)(F)F)cc1)c1ccccc1 (stereo unspecified)	none | B2AR ag CP1 inactive | FAP fluor counter inactive
O=P(/C=C1\OCc2ccccc21)(Oc1ccccc1)Oc1ccccc1	none (no result: Beta2AR agonist, MC4R antag cAMP, MC4R ag barr)
Nc1ccc(-c2ccccc2)cc1	none
COC(=O)C1=C(c2cccc(OCc3ccccc3)c2)C[C@@H]2CC[C@H]1N2C(=O)NCc1ccccc1	none
Cc1ccc(-n2c(C)cc(/C=C3/C(=O)NC(=O)N(Cc4ccco4)C3=O)c2C)cc1	none
Clc1ccc(C(c2ccc(Cl)cc2)n2cc[n+](CC(OCc3ccc(Cl)cc3Cl)c3ccc(Cl)cc3Cl)c2)cc1 (stereo unspecified)	MC4R antag cAMP 61.2 | cAMP nonselect 20.1 | MC4R antag conf 71.3
CC(=O)Nc1ccc(S(=O)(=O)N2Cc3ccccc3-n3nncc3C2)cc1	none (no result: Beta2AR agonist)
CC12CCC3C(CC=C4CC5(CCC43C)OCCO5)C1CCC2=O (stereo unspecified)	MC4R antag cAMP 29.8 | cAMP nonselect inactive | MC4R antag conf inactive
O=C1NC(=O)N(Cc2ccc(F)cc2)C(=O)/C1=C/c1cccs1	MC4R antag cAMP 68.2 | cAMP nonselect inactive | MC4R antag conf inactive
Cc1cc(/C=C2\C(=O)NC(=O)N(Cc3ccco3)C2=O)c(C)n1-c1ccc(O)cc1	MC4R antag cAMP 30.2 | cAMP nonselect inactive | MC4R antag conf inactive
Cc1cc([N+](=O)[O-])c2ccccc2[n+]1[O-]	MC4R antag cAMP 31.4 (no result: TAAR1 antagonist, TAAR1 agonist) | cAMP nonselect inactive | MC4R antag conf 30.8
COC(=O)CSC1=NN1c1cc(C)nc(N)n1	none
Cc1nn(Cc2ccccc2)c(C)c1C=C1C(=O)NC(=S)NC1=O	none
COc1ccc([C@@H](O)[C@@H](N)c2ccccc2)cc1	none
CC(C)(CN)CC(=O)O	none
COC(=O)C1=C(c2cccc(OCc3ccccc3)c2)C[C@@H]2CC[C@H]1N2C(=O)NCc1cccc(F)c1	Beta2AR agonist 54.3 | B2AR ag CP1 45.9 | FAP fluor counter inactive
O=C1NC(=O)C(=Cc2ccc(-c3ccc(Cl)cc3)o2)C(=O)N1	Beta2AR agonist 59.7, MC4R antag cAMP 43.7 (no result: TAAR1 antagonist, TAAR1 agonist) | cAMP nonselect 41.5 | MC4R antag conf 68.2

Screens as filed in PubChem.
